# Key:
# [1] = system: Mycobacterium tuberculosis; test: Antimicrobial activity against Mycobacterium tuberculosis H37Rv ATCC 27294 harboring pFCA-lux AB gene measured under aerobic condition after 8 days by luminescence analysis; assay type: functional; settings: H37Rv ATCC 27294, 192 h
# Procedure, shortened: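 MABA: replicating M. tb H37Rv exposed to compound aerobically for 8 days. […] Mean of at least two independent determinations ± SD.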
# [2] = system: Mycobacterium tuberculosis; test: Antimicrobial activity against Mycobacterium tuberculosis H37Rv ATCC 27294 harboring pFCA-lux AB gene measured under anaerobic condition after 11 days by luminescence analysis; assay type: functional; settings: H37Rv ATCC 27294, 264 h
# Procedure, shortened: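 LORA: luminescence-based low-oxygen-recovery assay on nonreplicating M. tb, 11-day anaerobic exposure. MIC is the mean of at least two independent determinations ± SD.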
Compound,MIC [1],MIC [2]
O=C(N[C@@H]1COc2nc([N+](=O)[O-])cn2C1)c1ccc(OC(F)(F)F)cc1,1.8 µM,
CN(C(=O)c1cccc(OC(F)(F)F)c1)[C@@H]1COc2nc([N+](=O)[O-])cn2C1,24 µM,> 64 µM
CN(C(=O)c1ccc(OC(F)(F)F)cc1)[C@@H]1COc2nc([N+](=O)[O-])cn2C1,22 µM,> 64 µM
O=[N+]([O-])c1cn2c(n1)OC[C@@H](NS(=O)(=O)c1ccccc1OC(F)(F)F)C2,> 64 µM,> 64 µM
O=[N+]([O-])c1cn2c(n1)OC[C@@H](NS(=O)(=O)c1cccc(OC(F)(F)F)c1)C2,> 64 µM,> 64 µM
O=[N+]([O-])c1cn2c(n1)OC[C@@H](NS(=O)(=O)c1ccc(OC(F)(F)F)cc1)C2,9.7 µM,> 64 µM
CN([C@@H]1COc2nc([N+](=O)[O-])cn2C1)S(=O)(=O)c1ccccc1OC(F)(F)F,20 µM,45 µM
CN([C@@H]1COc2nc([N+](=O)[O-])cn2C1)S(=O)(=O)c1cccc(OC(F)(F)F)c1,12 µM,64 µM
CN([C@@H]1COc2nc([N+](=O)[O-])cn2C1)S(=O)(=O)c1ccc(OC(F)(F)F)cc1,0.53 µM,22 µM
O=C(Cc1ccc(OC(F)(F)F)cc1)N[C@@H]1COc2nc([N+](=O)[O-])cn2C1,0.27 µM,21 µM
O=C(CN[C@@H]1COc2nc([N+](=O)[O-])cn2C1)c1ccc(OC(F)(F)F)cc1,7.6 µM,> 64 µM
O=C(CN[C@@H]1COc2nc([N+](=O)[O-])cn2C1)Nc1ccc(OC(F)(F)F)cc1,0.7 µM,46 µM
O=C(N[C@@H]1COc2nc([N+](=O)[O-])cn2C1)Oc1ccc(OC(F)(F)F)cc1,> 64 µM,64 µM
O=C(N[C@@H]1COc2nc([N+](=O)[O-])cn2C1)OCc1ccc(OC(F)(F)F)cc1,0.15 µM,11 µM
O=C(Nc1ccc(OC(F)(F)F)cc1)N[C@@H]1COc2nc([N+](=O)[O-])cn2C1,0.23 µM,4.2 µM
O=C(N[C@@H]1COc2nc([N+](=O)[O-])cn2C1)OCc1ccc(-c2ccc(OC(F)(F)F)cc2)cc1,0.11 µM,5 µM
O=C(N[C@@H]1COc2nc([N+](=O)[O-])cn2C1)OCc1ccc(-c2ccc(C(F)(F)F)nc2)cc1,0.23 µM,4.7 µM

Compound,MIC [1],MIC [2]
O=C(N[C@@H]1COc2nc([N+](=O)[O-])cn2C1)OCc1ccc(-c2ccc(F)nc2)cc1,0.34 µM,4.3 µM
O=C(Nc1cccc(-c2ccc(C(F)(F)F)cc2)c1)N[C@@H]1COc2nc([N+](=O)[O-])cn2C1,0.035 µM,3.6 µM
O=C(Nc1cccc(-c2ccc(F)cc2)c1)N[C@@H]1COc2nc([N+](=O)[O-])cn2C1,0.03 µM,3.8 µM
O=C(Nc1cccc(-c2ccc(OC(F)(F)F)cc2)c1)N[C@@H]1COc2nc([N+](=O)[O-])cn2C1,0.25 µM,5.8 µM
O=C(Nc1cccc(-c2ccc(C(F)(F)F)nc2)c1)N[C@@H]1COc2nc([N+](=O)[O-])cn2C1,0.22 µM,13 µM
O=C(Nc1cccc(-c2ccc(F)nc2)c1)N[C@@H]1COc2nc([N+](=O)[O-])cn2C1,0.23 µM,15 µM
O=C(Nc1ccc(-c2ccc(C(F)(F)F)cc2)cc1)N[C@@H]1COc2nc([N+](=O)[O-])cn2C1,0.19 µM,> 32 µM
O=C(Nc1ccc(-c2ccc(F)cc2)cc1)N[C@@H]1COc2nc([N+](=O)[O-])cn2C1,1.3 µM,9.1 µM
O=C(Nc1ccc(-c2ccc(OC(F)(F)F)cc2)cc1)N[C@@H]1COc2nc([N+](=O)[O-])cn2C1,0.06 µM,18 µM
O=C(NCc1ccc(-c2ccc(OC(F)(F)F)cc2)cc1)N[C@@H]1COc2nc([N+](=O)[O-])cn2C1,1 µM,32 µM
O=C(NCc1ccc(-c2ccc(C(F)(F)F)nc2)cc1)N[C@@H]1COc2nc([N+](=O)[O-])cn2C1,0.4 µM,> 32 µM
O=C(Nc1cccc(-c2ccc(C(F)(F)F)cc2)c1)O[C@@H]1COc2nc([N+](=O)[O-])cn2C1,0.04 µM,1 µM
O=C(Nc1cccc(-c2ccc(F)cc2)c1)O[C@@H]1COc2nc([N+](=O)[O-])cn2C1,0.027 µM,1.5 µM
O=C(Nc1cccc(-c2ccc(OC(F)(F)F)cc2)c1)O[C@@H]1COc2nc([N+](=O)[O-])cn2C1,0.06 µM,0.85 µM
O=C(Nc1cccc(-c2ccc(C(F)(F)F)nc2)c1)O[C@@H]1COc2nc([N+](=O)[O-])cn2C1,0.11 µM,2.9 µM
O=C(Nc1cccc(-c2ccc(F)nc2)c1)O[C@@H]1COc2nc([N+](=O)[O-])cn2C1,0.24 µM,5.8 µM
O=C(Nc1ccc(-c2ccc(C(F)(F)F)cc2)cc1)O[C@@H]1COc2nc([N+](=O)[O-])cn2C1,0.055 µM,> 32 µM

# From ChEMBL document CHEMBL1944507, “Structure-activity relationships for amide-, carbamate-, and urea-linked analogues of the tuberculosis drug (6S)-2-nitro-6-{[4-(trifluoromethoxy)benzyl]oxy}-6,7-dihydro-5H-imidazo[2,1-b][1,3]oxazine (PA-824)” (J Med Chem, 2012)
